In ChEMBL document CHEMBL4038321, “Design, Synthesis, and Pharmacokinetics of a Bone-Targeting Dual-Action Prodrug for the Treatment of Osteoporosis” (J Med Chem, 2017):

Columns and labels:
Heart [1] = assay: Drug uptake in Sprague-Dawley rat heart at 8.9 uCi, iv administered as bolus dose after 6 hrs; type: ADME, organism-based; details: in vivo
Summary of the method: (§1)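 Female Sprague Dawley rats, about 13 weeks old, in five groups of three. Single IV tail-vein bolus of mixed 3H-conjugate (8.90 µCi/rat) and 14C-conjugate (1.77 µCi/rat), total dose 5.0 mg/kg. Vehicle was 10% Poloxamer 188, brought to pH 8.0 with NaHCO3, then diluted with an equal volume of PBS. Groups were killed at 6 h, 1, 7, 14 and 28 days. Tissues and femurs were incinerated in a biological oxidizer. Values are % of administered dose, with skeleton taken as 8% of body weight, averaged over three rats.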

Bone [2] = assay: Drug uptake in Sprague-Dawley rat bone at 8.9 uCi, iv administered as bolus dose after 6 hrs; type: ADME, organism-based, Bone element; details: in vivo; summary of the method: as §1
Bone [3] = assay: Drug uptake in Sprague-Dawley rat bone at 8.9 uCi, iv administered as bolus dose after 1 day; type: ADME, organism-based, Bone element; details: in vivo, 24 h; summary of the method: as §1
Bone [4] = assay: Drug uptake in Sprague-Dawley rat bone at 8.9 uCi, iv administered as bolus dose after 28 days; type: ADME, organism-based, Bone element; details: in vivo, 672 h; summary of the method: as §1
Spleen [5] = assay: Drug uptake in Sprague-Dawley rat spleen at 8.9 uCi, iv administered as bolus dose after 28 days; type: ADME, organism-based; details: in vivo, 672 h
Summary of the method: (§2)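 Female Sprague Dawley rats, about 13 weeks old on arrival, in five groups of three. Single IV tail-vein bolus of mixed [3H]- and [14C]-labelled conjugate (8.90 and 1.77 µCi/rat), total 5.0 mg/kg. Vehicle was 10% Poloxamer 188 adjusted to pH 8.0 with NaHCO3, then diluted with an equal volume of PBS. Groups killed at 6 h, 1, 7, 14 and 28 days. Spleen radioactivity measured by oxidizer incineration and reported as percent of administered dose, averaged over three rats.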

Brain [6] = assay: Drug uptake in Sprague-Dawley rat brain at 8.9 uCi, iv administered as bolus dose after 6 hrs; type: ADME, organism-based; details: in vivo; summary of the method: as §1
Kidney [7] = assay: Drug uptake in Sprague-Dawley rat kidney at 8.9 uCi, iv administered as bolus dose after 6 hrs; type: ADME, organism-based; details: in vivo; summary of the method: as §1
Plasma [8] = assay: Drug metabolism in rat plasma assessed as tritium label liberation preincubated with rat plasma followed by bovine bone powder addition measured after 4 hrs; type: ADME, cell-free
Summary of the method: (§3)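 Tritium-labelled conjugate incubated in rat plasma at 37 °C. At fixed times the incubate was stirred with bovine bone powder to adsorb intact conjugate and any cleaved bisphosphonate. Unbound radioactivity in the supernatant was then counted as liberated label.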

Rattus norvegicus [9] = assay: Toxicity in Sprague-Dawley rat at 31 uCi, iv administered via tail vein after 6 hrs; type: organism-based; details: in vivo
Summary of the method: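 Three female Sprague Dawley rats, about 23 weeks old on arrival, received an IV tail-vein injection of 5 mg/kg conjugate with 31.0 µCi [3H] per rat. Vehicle was 10% Poloxamer 188 adjusted to pH 8.0 with NaHCO3 and diluted 1:1 with PBS. Tolerability was observed over 6 h with blood sampling, and the study ended at 6 h.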

Kidney [10] = assay: Drug uptake in Sprague-Dawley rat kidney at 8.9 uCi, iv administered as bolus dose after 28 days; type: ADME, organism-based; details: in vivo, 672 h; summary of the method: as §1
Spleen [11] = assay: Drug uptake in Sprague-Dawley rat spleen at 8.9 uCi, iv administered as bolus dose after 14 days; type: ADME, organism-based; details: in vivo, 336 h; summary of the method: as §2
[12] = Drug metabolism in rat plasma at 100 uM measured after 24 hrs by HPLC analysis; type: ADME, cell-free; details: read-out: Drug metabolism
Summary of the method: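 Conjugate incubated in rat plasma at 37 °C for 24 h and compared with inactivated control plasma. Aliquots were taken at 0, 1, 2, 4 and 24 h and quenched with methanol containing 1.0 M HCl, then centrifuged. Remaining conjugate in the supernatant was quantified by reverse-phase HPLC with UV detection at 254 nm.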

Rattus norvegicus [13] = assay: Toxicity in Sprague-Dawley rat assessed as unusual reaction at 8.9 uCi, iv administered as bolus dose after 28 dyas; type: organism-based; details: in vivo
Summary of the method: (§4)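 Same dual-label study: female Sprague Dawley rats got one IV tail-vein bolus of [3H] (8.90 µCi) plus [14C] (1.77 µCi) conjugate, total 5.0 mg/kg, in Poloxamer 188/PBS vehicle at pH 8.0. Groups of three were sacrificed up to 28 days after dosing.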

Liver [14] = assay: Drug uptake in Sprague-Dawley rat liver at 31 uCi, iv after 6 hrs by scintillation counting method; type: ADME, organism-based; details: in vivo
Summary of the method: (§5)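 Three female Sprague Dawley rats, about 23 weeks old. IV tail-vein dose of 5 mg/kg 3H-conjugate (31.0 µCi/rat) in 10% Poloxamer 188, pH 8.0 with NaHCO3, diluted 1:1 with PBS. Blood was drawn at 0.5 to 6 h. At 6 h tissues, including long bones, were taken and analysed for radioactivity by oxidation and scintillation counting.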

Bone [15] = assay: Drug uptake in Sprague-Dawley rat bone at 8.9 uCi, iv administered as bolus dose after 14 days; type: ADME, organism-based, Bone element; details: in vivo, 336 h; summary of the method: as §1
Spleen [16] = assay: Drug uptake in Sprague-Dawley rat spleen at 8.9 uCi, iv administered as bolus dose after 6 hrs; type: ADME, organism-based; details: in vivo; summary of the method: as §2
Serum = assay: Drug metabolism in rat serum assessed as tritium label liberation preincubated with bovine bone powder followed by rat serum addition measured after 24 hrs; type: ADME, cell-free
Summary of the method: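 Tritium-labelled conjugate first bound to bovine bone powder for 30 min in buffer. The powder was filtered, resuspended and incubated in fresh rat serum. Buffer and inactivated serum were run alongside. Tritium liberated after 24 h was measured.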

Spleen [17] = assay: Drug uptake in Sprague-Dawley rat spleen at 8.9 uCi, iv administered as bolus dose after 7 days; type: ADME, organism-based; details: in vivo, 168 h; summary of the method: as §2
Liver [18] = assay: Drug uptake in Sprague-Dawley rat liver at 8.9 uCi, iv administered as bolus dose after 1 day; type: ADME, organism-based; details: in vivo, 24 h; summary of the method: as §1
Rattus norvegicus [19] = assay: Toxicity in Sprague-Dawley rat assessed as behavioral change at 8.9 uCi, iv administered as bolus dose after 28 dyas; type: organism-based; details: in vivo; summary of the method: as §4
Kidney [20] = assay: Drug uptake in Sprague-Dawley rat kidney at 8.9 uCi, iv administered as bolus dose after 1 day; type: ADME, organism-based; details: in vivo, 24 h; summary of the method: as §1
Liver [21] = assay: Drug uptake in Sprague-Dawley rat liver at 8.9 uCi, iv administered as bolus dose after 6 hrs; type: ADME, organism-based; details: in vivo; summary of the method: as §1
Liver [22] = assay: Drug uptake in Sprague-Dawley rat liver at 8.9 uCi, iv administered as bolus dose after 7 days; type: ADME, organism-based; details: in vivo, 168 h; summary of the method: as §1
Brain [23] = assay: Drug uptake in Sprague-Dawley rat brain at 8.9 uCi, iv administered as bolus dose after 1 day; type: ADME, organism-based; details: in vivo, 24 h; summary of the method: as §1
Heart [24] = assay: Drug uptake in Sprague-Dawley rat heart at 8.9 uCi, iv administered as bolus dose after 7 days; type: ADME, organism-based; details: in vivo, 168 h; summary of the method: as §1
Liver [25] = assay: Drug uptake in Sprague-Dawley rat liver at 8.9 uCi, iv administered as bolus dose after 14 days; type: ADME, organism-based; details: in vivo, 336 h; summary of the method: as §1
Liver [26] = assay: Drug uptake in Sprague-Dawley rat liver at 8.9 uCi, iv administered as bolus dose after 28 days; type: ADME, organism-based; details: in vivo, 672 h; summary of the method: as §1
Bone [27] = assay: Drug uptake in Sprague-Dawley rat bone at 31 uCi, iv after 6 hrs by scintillation counting method; type: ADME, organism-based, Bone element; details: in vivo; summary of the method: as §5
Plasma [28] = assay: Drug metabolism in rat plasma assessed as tritium label liberation preincubated with rat plasma followed by bovine bone powder addition measured after 24 hrs; type: ADME, cell-free; summary of the method: as §3
Heart [29] = assay: Drug uptake in Sprague-Dawley rat heart at 8.9 uCi, iv administered as bolus dose after 1 day; type: ADME, organism-based; details: in vivo, 24 h; summary of the method: as §1
Kidney [30] = assay: Drug uptake in Sprague-Dawley rat kidney at 8.9 uCi, iv administered as bolus dose after 7 days; type: ADME, organism-based; details: in vivo, 168 h; summary of the method: as §1
Kidney [31] = assay: Drug uptake in Sprague-Dawley rat kidney at 8.9 uCi, iv administered as bolus dose after 14 days; type: ADME, organism-based; details: in vivo, 336 h; summary of the method: as §1
Bone [32] = assay: Drug uptake in Sprague-Dawley rat bone at 8.9 uCi, iv administered as bolus dose after 7 days; type: ADME, organism-based, Bone element; details: in vivo, 168 h; summary of the method: as §1
Plasma [33] = assay: Drug metabolism in rat plasma assessed as tritium label liberation preincubated with rat plasma followed by bovine bone powder addition measured after 30 mins; type: ADME, cell-free; details: 0.5 h; summary of the method: as §3
Spleen [34] = assay: Drug uptake in Sprague-Dawley rat spleen at 8.9 uCi, iv administered as bolus dose after 1 day; type: ADME, organism-based; details: in vivo, 24 h; summary of the method: as §2

[3H]c1ccc(C(F)(F)[C@@H](/C=C/[C@H]2CCC(=O)N2CCCCCCC(=O)OCC)OC(=O)Cc2ccc(COC(=O)N[C@@H](CC(C)C)C(=O)N[C@@H](CCCNC(=N)N)C(=O)Nc3ccc(COC(=O)NCCCC(O)(P(=O)(O)O)P(=O)(O)O)cc3)cc2)cc1 gave a Drug uptake (Heart [1]) of 0.025 %ID, a Drug uptake (Bone [2]) of 2.1 %ID and a Drug uptake (Bone [3]) of 2.12 %ID. For the same compound, the Drug uptake (Bone [4]) was 0.74 %ID, the Drug uptake (Spleen [5]) was 0.037 %ID and the Drug uptake (Brain [6]) was 0.022 %ID. For the same compound, the Drug uptake (Kidney [7]) was 0.21 %ID, the Drug metabolism (Plasma [8]) was 44% and the Activity (Rattus norvegicus [9]) was “Toxic”. The Drug uptake (Kidney [10]) was 0.017 %ID, the Drug uptake (Spleen [11]) was 0.039 %ID and the metabolised at 24 h, 100 µM [12] was 55%. The Activity (Rattus norvegicus [13]) was “Non-Toxic”, the Drug uptake (Liver [14]) was “Active” and the Drug uptake (Bone [15]) was 0.8 %ID. For the same compound, the Drug uptake (Spleen [16]) was 0.35 %ID, the Drug metabolism (Serum) was less than 3% and the Drug uptake (Spleen [17]) was 0.076 %ID. For the same compound, the Drug uptake (Liver [18]) was 2.33 %ID, the Activity (Rattus norvegicus [19]) was “Non-Toxic” and the Drug uptake (Kidney [20]) was 0.11 %ID. For the same compound, the Drug uptake (Liver [21]) was 8.95 %ID, the Drug uptake (Liver [22]) was 0.48 %ID and the Drug uptake (Brain [23]) was 0.025 %ID. The Drug uptake (Heart [24]) was 0.014 %ID, the Drug uptake (Liver [25]) was 0.3 %ID and the Drug uptake (Liver [26]) was 0.08 %ID. It also gave a Drug uptake (Bone [27]) of 2.5 %ID, a Drug metabolism (Plasma [28]) of 53% and a Drug uptake (Heart [29]) of 0.021 %ID. For the same compound, the Drug uptake (Kidney [30]) was 0.053 %ID, the Drug uptake (Kidney [31]) was 0.026 %ID and the Drug uptake (Bone [32]) was 1.3 %ID. The Drug metabolism (Plasma [33]) was 27% and the Drug uptake (Spleen [34]) was 0.22 %ID.
